A selection: hits, their analogues and other compounds. The true share with any hit is near 3.6%.
UCH37 inh – inhibitors of human UCH37 deubiquitinase, primary screen, biochemical, Ub-AMC cleavage, fluorescence; inhibition, % (test concentration not listed); 0.33% of 330,000 active; Ubiquitin carboxyl-terminal hydrolase isozyme L5 (Homo sapiens), Q9Y5K5; purified proteasome/UCH37;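 active means mean inhibition over replicate wells above about 20%, limit read from the data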
Target sequence (Q9Y5K5 whole entry, looked up): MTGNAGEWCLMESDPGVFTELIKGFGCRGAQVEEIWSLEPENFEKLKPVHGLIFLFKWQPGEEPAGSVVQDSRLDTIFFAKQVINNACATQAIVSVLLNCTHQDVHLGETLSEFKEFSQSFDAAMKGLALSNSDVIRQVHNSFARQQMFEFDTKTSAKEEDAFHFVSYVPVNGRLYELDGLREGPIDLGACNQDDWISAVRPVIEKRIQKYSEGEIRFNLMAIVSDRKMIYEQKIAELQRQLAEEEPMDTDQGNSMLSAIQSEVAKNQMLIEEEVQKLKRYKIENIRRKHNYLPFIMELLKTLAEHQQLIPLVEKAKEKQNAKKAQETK
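Material: human UCH37 enzyme supplied as purified proteasome complex. Measure: % inhibition of Ub-AMC cleavage fluorescence. Medium: pH 7.4 Tris-HCl (50 mM) with ovalbumin, ATP-MgCl2, DTT. Times: 30 min preincubation with enzyme, 25 min cleavage at room temperature. Detection: AMC fluorescence intensity at 355/460 nm.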
NadD inh – inhibitors of S. aureus NadD, primary screen, biochemical, colorimetric, uHTS; Nicotinate-nucleotide adenylyltransferase NadD (Staphylococcus aureus N315); purified NadD enzyme, colorimetric absorbance read-out; inhibition, % at 20 µM; 0.78% of 360,000 active; in the data active means inhibition above about 26%
ATG4B inhibitor – ATG4B protease inhibitors, primary screen, biochemical, fluorescence, uHTS; Cysteine protease ATG4B (Homo sapiens), Q9Y4P1; ATG4B cleavage of LC3-PLA2, NBD-HPC fluorescence, 1 h; inhibition, % at 8.33 µM; 0.51% of 340,000 active; AID 504462, 2011; in the data active means inhibition above about 40%
SENP1 FRET inh – human SENP1 catalytic domain inhibitors, primary screen, biochemical, FRET, uHTS | inhibition, % at 10 µM | 0.21% of 360,000 active | AID 624204, 2012 | Sentrin-specific protease 1 (Homo sapiens), Q9P0U3 | recombinant SENP1 catalytic domain, CyPet-SUMO1-YPet FRET cleavage;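 active means inhibition at least 30% at 10 µM, raw YFP signal under a set limit, fluorescence ratio 0.5 to 1.5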
Target sequence (Q9P0U3 419-644 limits assumed): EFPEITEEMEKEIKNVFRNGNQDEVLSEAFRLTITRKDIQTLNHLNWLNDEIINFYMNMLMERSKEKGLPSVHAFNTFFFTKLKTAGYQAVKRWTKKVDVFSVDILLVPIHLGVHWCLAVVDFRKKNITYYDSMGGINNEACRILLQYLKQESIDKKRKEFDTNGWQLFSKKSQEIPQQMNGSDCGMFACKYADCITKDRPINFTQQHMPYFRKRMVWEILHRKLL
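Test system: recombinant human SENP1 catalytic domain, His6-tagged / Medium: pH 8 Tris buffer with EDTA, NaCl, BME, BSA, NP40, catalase / Also added: SUMO1 FRET substrate flanked by Cypet and Ypet, 25 nM / Times: 50 min reaction at room temperature / Signal: FRET, CFP and YFP emission / Control set: no-enzyme low control and enzyme-plus-DMSO high control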
NR3A LBD binder – binders of NR3A ligand-binding domain, primary screen, biophysical, differential scanning fluorimetry, uHTS; Glutamate receptor ionotropic, NMDA 3A (GRIN3A) ligand-binding domain; NR3A LBD differential scanning fluorimetry, Tm shift; 0% = protein alone, 100% = glycine-bound protein; Tm shift relative to glycine control, % at 25 µM; 2.5% of 340,000 active;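 active means melting temperature shift of at least 10% of the positive control shift, at one fixed dose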
ATG4B conf – ATG4B protease inhibitors, retest, confirmation, biochemical, fluorescence, single concentration | shares compounds with ATG4B inhibitor | inhibition, % at 8.33 µM | ATG4B protease fluorescent substrate cleavage assay | 92% of 320 active | AID 504757, 2011; in the data active means inhibition above about 39%
PLA2 ctr – PLA2 enzyme inhibition, counter-screen for ATG4B inhibitor project, biochemical, single concentration, uHTS hits. 66% of 1,600 active. shares compounds with ATG4B inhibitor. inhibition, % at 8.33 µM. purified PLA2, NBD-C6-HPC fluorescence, 45 min; in the data active means inhibition above about 50%
Target sequence (P04054 whole entry, looked up): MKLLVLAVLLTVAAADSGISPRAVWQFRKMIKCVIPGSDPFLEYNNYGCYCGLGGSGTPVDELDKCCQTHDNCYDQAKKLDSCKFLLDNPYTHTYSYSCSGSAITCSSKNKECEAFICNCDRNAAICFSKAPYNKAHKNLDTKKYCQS
Of the large screens only hits and unclear results are named; the others gave an inactive call (follow-up assays come after a bar, where shown).

COc1ccc(-c2n[nH]c(C(F)(F)F)c2-c2cc3ccccc3o2)c(O)c1	ATG4B inhibitor 58, NR3A LBD binder 15 | ATG4B conf 64 | PLA2 ctr inactive
Oc1ccc(C=NNc2cc(N3CCOCC3)nc(N3CCOCC3)n2)c(O)c1	none (no result: NadD inh, ATG4B inhibitor, SENP1 FRET inh, NR3A LBD binder)
C=CCn1c(SCC(=O)Nc2ccc3c(c2)CCC3)nnc1-c1cccs1	ATG4B inhibitor 67 | PLA2 ctr 52
CCOc1cc(C=Nn2cnnc2)ccc1O	none (no result: NadD inh, ATG4B inhibitor, SENP1 FRET inh, NR3A LBD binder)
CC1CCN(C2=C(NS(=O)(=O)c3ccccc3)C(=O)c3ccccc3C2=O)CC1	ATG4B inhibitor 45.8 | PLA2 ctr 64.5
CN(c1ccccc1)c1ccc(/C=C(\CCC(=O)O)c2nc3ccccc3s2)cc1[N+](=O)[O-]	ATG4B inhibitor 46.2 | ATG4B conf 69.9 | PLA2 ctr inactive
COc1ccc(Nc2nnc(-c3ccc(O)cc3)c3ccccc23)cc1	none
Cc1ccc(-c2csc(N/N=C/c3ccco3)n2)cc1	ATG4B inhibitor 41 (no result: UCH37 inh) | PLA2 ctr inactive
O=C(O)c1cccc(-n2cccc2/C=C2\SC(=O)N(Cc3ccccc3F)C2=O)c1	ATG4B inhibitor 40 (no result: UCH37 inh) | PLA2 ctr 57
CC(=NNc1ccc2nncn2n1)c1ccc(Br)s1	none (no result: NadD inh, ATG4B inhibitor, SENP1 FRET inh, NR3A LBD binder)
Cc1ccc(CSc2nnc(SCC(=O)NN=Cc3c(C)nn(-c4ccccc4)c3C)s2)cc1	none (no result: NadD inh, ATG4B inhibitor, SENP1 FRET inh, NR3A LBD binder)
Cc1ccc(C(=O)Nc2nc(-c3ccco3)c(-c3ccco3)s2)o1	NadD inh 31, ATG4B inhibitor 40 | ATG4B conf 64 | PLA2 ctr inactive
N#Cc1sc(C(N)=O)c(-c2ccccc2)c1-c1ccccc1	ATG4B inhibitor 67.8 | PLA2 ctr 65.6
CC(=O)NC(CC(C)C)C(=O)NC(Cc1ccccc1)C(N)=O (configuration not stated)	none (no result: NadD inh, SENP1 FRET inh)
Cc1ccc(S(=O)(=O)N2CCN(CC(=O)NN=Cc3ccc(O)c(O)c3)CC2)cc1	none (no result: NadD inh, ATG4B inhibitor, SENP1 FRET inh, NR3A LBD binder)
NC(=O)Cc1ccc(Nc2nnc(-c3ccccc3)c3ccccc23)cc1	ATG4B inhibitor 82.2 | PLA2 ctr 82.3
Cc1cc(NC(=O)c2cccnc2)ccc1NC(=O)c1cc2ccccc2o1	none
CCCCCCOC(=O)C[N+](C)(C)CCOC1CC2CCC1(C)C2(C)C (configuration not stated)	none
O=[N+]([O-])c1ccc(S(=O)(=O)Nc2ccc(-c3ccc(N4CCCC4)nn3)cc2)cc1	none
Oc1ccc(/C=N/N(Cc2ccccc2)c2ccccc2)c(O)c1O	ATG4B inhibitor 56 (no result: UCH37 inh) | PLA2 ctr 75
CC(=NNC(=O)c1c(Cl)cnn1C)c1cccc(NC(=O)C(C)C)c1	none (no result: NadD inh, ATG4B inhibitor, SENP1 FRET inh, NR3A LBD binder)
Cc1cccc(NC(=O)c2cc3ccccc3o2)c1	none
O=C(Oc1c(-c2ccccc2)c(=O)n2c3c(cccc13)CC2)c1ccccc1	ATG4B inhibitor 70 | PLA2 ctr 65
S=C(NCCSCc1ccc(Cl)c(Cl)c1)Nc1ccccc1	ATG4B inhibitor 41, NR3A LBD binder 22 | ATG4B conf 64 | PLA2 ctr inactive
CCCC1SC(=NN=Cc2ccc(C)cc2)N(Cc2ccc(OC)cc2)C1=O (configuration not stated)	none (no result: NadD inh, ATG4B inhibitor, SENP1 FRET inh, NR3A LBD binder)
Cc1ccccc1N=C1NC(=O)/C(=C/c2cccn2-c2cccc(C(=O)O)c2)S1	ATG4B inhibitor 43 (no result: NadD inh, SENP1 FRET inh) | ATG4B conf 59 | PLA2 ctr inactive
COc1ccc2nc(N3C(=O)CNC3=S)sc2c1	none (no result: UCH37 inh)
O=C(O)c1ccccc1NS(=O)(=O)c1ccc(N/N=C/c2cccc(O)c2O)c([N+](=O)[O-])c1	ATG4B inhibitor 51, NR3A LBD binder 32 (no result: UCH37 inh) | PLA2 ctr 53
O=S(=O)(c1ccccc1)N1CCN(c2cccc(Cl)c2)CC1	ATG4B inhibitor 50.8 | PLA2 ctr 61.4
O=c1cc(-c2ccccc2Cl)oc2c(NS(=O)(=O)c3cc(Cl)cc(Cl)c3O)ccc(O)c12	ATG4B inhibitor 101 | PLA2 ctr 103
CCC(C)N(C(=O)COc1ccc(Br)cc1C=O)C1CCS(=O)(=O)C1 (configuration not stated)	ATG4B inhibitor 42 | ATG4B conf 57 | PLA2 ctr inactive
O=c1cc(O)c2sc3nc(C(F)(F)F)c4c(c3c2[nH]1)CCCCC4	ATG4B inhibitor 45 | ATG4B conf 59 | PLA2 ctr inactive
Cc1c(CCOC(=O)C23CC4(C)CC(C)(CC(C)(C4)C2)C3)sc[n+]1CC(=O)c1ccccc1	ATG4B inhibitor 47 | ATG4B conf 51 | PLA2 ctr inactive
O=C(Oc1cncc(Cl)c1)c1ccco1	none
COc1ccccc1Nc1nc(-c2sc(NC(=O)C(C)(C)C)nc2C)cs1	none
CCCc1cc(-c2[nH]ncc2-c2ccc(C(=O)OCC)o2)c(O)cc1O	none
CC(N=c1ccccn1C(=O)Nc1ccc(F)cc1)c1ccco1 (configuration not stated)	none
O=C(Oc1cncc(Cl)c1)c1sccc1Cl	ATG4B inhibitor 98 | PLA2 ctr inactive
CSCC[C@H](NC(=O)OC(C)(C)C)C(=O)NN=Cc1cccc2cccnc12	none (no result: NadD inh, ATG4B inhibitor, SENP1 FRET inh, NR3A LBD binder)
O=C(NN=Cc1ccc([N+](=O)[O-])o1)c1cc(-c2ccc(-c3ccccc3)cc2)nc2ccccc12	none (no result: NadD inh, ATG4B inhibitor, SENP1 FRET inh, NR3A LBD binder)
Cc1ccccc1Nc1n[nH]c(=S)s1	none (no result: UCH37 inh, ATG4B inhibitor, NR3A LBD binder)
COc1ccc(-c2c(C#N)sc(C(N)=O)c2-c2ccc(OC)cc2)cc1	ATG4B inhibitor 81.9 | PLA2 ctr 84.9
Clc1cccc(Cl)c1CSc1nnc(-c2sccc2-n2cccc2)o1	ATG4B inhibitor 53.0 | PLA2 ctr 64.8
Cc1c(Cl)cccc1NC(=S)NCCC(c1ccccc1)c1ccccc1	ATG4B inhibitor 91 | PLA2 ctr 93
CC1Cc2ccccc2N1C(=O)COC(=O)c1c2c(nc3ccccc13)CCCCC2 (configuration not stated)	ATG4B inhibitor 44 | PLA2 ctr inactive
COc1ccc(-c2nnc(Nc3ccc(CC(N)=O)cc3)c3ccccc23)cc1	ATG4B inhibitor 93.1 | PLA2 ctr 92.4
O=C(Oc1c(-c2ccccc2)c(=O)n2c3c(cccc13)CC2)c1ccc(F)cc1	ATG4B inhibitor 66 | ATG4B conf 62 | PLA2 ctr inactive
Cc1ccc(C=NNc2cccc(C(=O)O)c2)s1	none (no result: NadD inh, ATG4B inhibitor, SENP1 FRET inh, NR3A LBD binder)
COC(=O)C1=C(N)N(c2ccccc2C(F)(F)F)C2=C(C(=O)CCC2)C1c1ccc2c(c1)OCO2 (configuration not stated)	ATG4B inhibitor 53.6 | PLA2 ctr 67.7

Source: PubChem
